# From ChEMBL document CHEMBL2169786, “5-Arylidenethioxothiazolidinones as inhibitors of tyrosyl-DNA phosphodiesterase I” (J Med Chem, 2012)
# Calls of active or inactive are those of the source. No cut-off for these calls is given here.
# How the values were obtained:
# [1] = target: T1, Tyrosyl-DNA phosphodiesterase 1 (Homo sapiens, UniProt Q9NUW8); test: Inhibition of human recombinant Tdp1 assessed as conversion of 14-mer 5'-32P-labeled 3'-phosphotyrosyl DNA substrate N14Y to 14-mer 5'-32P-labeled 3'-phosphate DNA product N14P after 15 mins by PAGE analysis
# [2] = target: T1, Tyrosyl-DNA phosphodiesterase 1; test: Inhibition of human recombinant Tdp1 expressed in Tdp1 knockout chicken DT40 cells using 5'-32P-labeled 5'-GATCTAAAAGACTT-pY-3' as substrate after 15 mins by PAGE analysis
# [3] = target: T1, Tyrosyl-DNA phosphodiesterase 1; test: Inhibition of human recombinant Tdp1 assessed as conversion of 14-mer 5'-32P-labeled 3'-phosphotyrosyl DNA substrate N14Y to 14-mer 5'-32P-labeled 3'-phosphate DNA product N14P after 15 mins by PAGE analysis in presence of bovine serum albumin
# [4] = target: T1, Tyrosyl-DNA phosphodiesterase 1; test: Ratio of IC50 for human recombinant Tdp1 in presence of bovine serum albumin to IC50 for human recombinant Tdp1 in absence of bovine serum albumin
# [5] = target: T2, Tyrosyl-DNA phosphodiesterase 2 (Homo sapiens, UniProt O95551); test: Inhibition of recombinant Tdp2
# T2 sequence (O95551 whole entry): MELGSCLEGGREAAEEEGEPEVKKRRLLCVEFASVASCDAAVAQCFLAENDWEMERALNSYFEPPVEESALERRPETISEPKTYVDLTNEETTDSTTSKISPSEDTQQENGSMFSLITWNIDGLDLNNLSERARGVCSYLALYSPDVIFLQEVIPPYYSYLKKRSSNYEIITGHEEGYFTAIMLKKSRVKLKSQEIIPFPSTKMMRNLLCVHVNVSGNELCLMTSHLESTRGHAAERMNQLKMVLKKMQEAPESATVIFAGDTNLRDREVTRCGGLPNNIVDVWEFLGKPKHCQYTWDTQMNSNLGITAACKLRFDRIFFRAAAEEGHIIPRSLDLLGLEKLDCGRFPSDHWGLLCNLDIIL
# Homo sapiens = species on record: Homo sapiens; test: Selectivity ratio of IC50 for recombinant Tdp2 to IC50 for human recombinant Tdp1
# [6] = target: T1, Tyrosyl-DNA phosphodiesterase 1; test: Binding affinity to human recombinant Tdp1 in amine coupled to CM5 sensor chip by surface plasmon resonance analysis
# Summary of the method: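 SPR: Tdp1 amine-coupled to CM5 chip (~6000 RU), active site protected during coupling by prebinding 2 μM 3′-phosphate 14-mer oligo to 1 μM Tdp1 in 10 mM sodium acetate pH 4.5, 20 min. Compound series 0.39–50 μM in Tris/KCl/EDTA/DTT/BSA running buffer with 5% DMSO, pH 7.5, injected at 30 μL/min, 25 °C. Buffer-cycle referencing; DMSO calibration.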
# [7] = test system: N14Y tyrosyl-oligonucleotide (DNA, no organism); test: Binding affinity to biotin- GATCTAAAAGACTT-Tyr immobilized CM5 sensor chip by surface plasmon resonance analysis
# T1 sequence (Q9NUW8 whole entry): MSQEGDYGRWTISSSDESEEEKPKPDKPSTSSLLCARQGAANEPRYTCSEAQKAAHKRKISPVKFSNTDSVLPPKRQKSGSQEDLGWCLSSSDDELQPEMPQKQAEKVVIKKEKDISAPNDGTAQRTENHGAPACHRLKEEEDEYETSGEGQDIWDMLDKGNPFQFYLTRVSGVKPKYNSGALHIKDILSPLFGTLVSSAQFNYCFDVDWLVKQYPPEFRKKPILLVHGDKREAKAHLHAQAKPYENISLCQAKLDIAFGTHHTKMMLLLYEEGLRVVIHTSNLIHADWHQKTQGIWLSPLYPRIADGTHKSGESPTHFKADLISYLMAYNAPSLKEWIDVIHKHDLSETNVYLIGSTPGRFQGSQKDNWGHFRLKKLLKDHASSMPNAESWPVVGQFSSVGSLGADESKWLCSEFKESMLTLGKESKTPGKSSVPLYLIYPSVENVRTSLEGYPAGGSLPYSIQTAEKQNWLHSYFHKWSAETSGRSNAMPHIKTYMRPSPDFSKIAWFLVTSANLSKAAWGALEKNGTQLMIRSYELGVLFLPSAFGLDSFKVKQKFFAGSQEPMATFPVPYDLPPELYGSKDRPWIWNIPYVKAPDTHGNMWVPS
IC50 [1] [µM],Structure (SMILES),other results
28,N#Cc1ccc(/C=C2\SC(=O)NC2=S)cc1,–
32,O=C1NC(=S)/C(=C/c2ccc(-c3nnn[nH]3)cc2)S1,–
> 333,N#C/C(=C\c1ccc2ccccc2c1)C(N)=S,–
74,O=C1/C(=C/c2ccc(O)c(O)c2)NC(=S)N1c1ccccc1,–
11,COc1cc(/C=C2\SC(=O)NC2=S)ccc1O,–
27,O=C1NC(=S)/C(=C/c2ccc(F)cc2)S1,–
> 333,O=C1/C(=C/c2ccc(F)cc2)NC(=S)N1c1ccccc1,–
12,O=C1NC(=S)/C(=C/c2ccc3[nH]ccc3c2)S1,–
44,O=C1NC(=S)/C(=C/c2cccnc2)S1,–
111,O=C1NC(=S)/C(=C/c2ccccc2-c2nnn[nH]2)S1,–
> 333,O=C1NC(=O)/C(=C/c2ccc(F)cc2)S1,–
> 333,N#C/C(=C\c1ccc2[nH]ccc2c1)C(N)=S,–
2.6,O=C1NC(=S)/C(=C/c2ccc(O)c(O)c2)S1,IC50 [2]: 41 µM
39,O=C1NC(=S)/C(=C/c2ccc(O)cc2)S1,–
13,O=C1NC(=S)N(Cc2ccccc2)/C1=C\c1ccc(O)c(O)c1,–
46,O=C1NC(=S)/C(=C/c2ccc(-c3ccccc3)s2)S1,–
75,O=C1NC(=S)/C(=C/c2ccncc2)S1,–
15,O=C1NC(=S)/C(=C/c2ccccc2C(=O)O)S1 [listing 1 of 2 here],IC50 [2]: 138 µM
16,O=C1NC(=S)/C(=C/c2ccc(C(=O)O)cc2)S1 [listing 1 of 2 here],IC50 [2]: 11 µM
> 333,N#C/C(=C\c1ccc(F)cc1)C(N)=S,–
> 111,O=C1NC(=O)/C(=C/c2ccc3[nH]ccc3c2)S1,–
6.7,COC(=O)c1ccc(/C=C2\SC(=O)NC2=S)cc1,IC50 [2]: 38 µM
0.87,O=C1NC(=S)/C(=C/c2ccc(O)c(O)c2O)S1,IC50 [2]: 35 µM; IC50 [3]: 2.8 µM; Ratio IC50 [4]: 3; IC50 [5]: 17 µM; Ratio IC50 (Homo sapiens): 20; Activity [6]: Dose-dependent effect; Activity [7]: inactive
40,Cn1cc(/C=C2\SC(=O)NC2=S)c2ccccc21,–
2.2,O=C1NC(=S)/C(=C/c2ccc(P(=O)(O)O)cc2)S1,IC50 [2]: 69 µM

IC50 [1] [µM],Structure (SMILES),other results
51,COC(=O)c1cccc(/C=C2\SC(=O)NC2=S)c1,–
> 333,O=C(O)c1ccc(/C=C2\NC(=S)N(c3ccccc3)C2=O)cc1,–
18,N#C/C(=C\c1ccc(O)c(O)c1)C(=S)NCc1ccccc1,–
26,O=C1NC(=S)/C(=C/c2cccc(O)c2)S1,–
20,O=C1NC(=S)/C(=C/c2ccccc2S(=O)(=O)O)S1,–
8.5,O=C1NC(=S)/C(=C/c2ccccc2C(=O)O)S1 [listing 2 of 2 here],IC50 [2]: 280 µM
5.8,O=C1NC(=S)/C(=C/c2cccc(O)c2O)S1,IC50 [2]: 220 µM
> 333,N#C/C(=C\c1ccc(O)c(O)c1)C(=O)O,–
> 333,N#C/C(=C\c1ccc(O)c(O)c1)C(N)=O,–
7.8,O=C1NC(=S)/C(=C/c2ccc(C(=O)O)cc2)S1 [listing 2 of 2 here],IC50 [2]: 6.9 µM
> 333,N#C/C(=C\c1ccc(Br)cc1)C(N)=S,–
48,COc1cc(/C=C2\SC(=O)NC2=S)cc(OC)c1O,–
> 333,CC(=O)Nc1ccc(/C=C(\C#N)C(N)=S)cc1,–
4.1,O=C1NC(=S)/C(=C/c2ccc(O)cc2O)S1,IC50 [2]: 76 µM
34,O=C1NC(=S)/C(=C/c2csc3ccccc23)S1,–
19,O=C1NC(=S)/C(=C/c2ccc([N+](=O)[O-])cc2)S1,–
> 111,O=C1NC(=O)/C(=C/c2ccc(C(=O)O)cc2)S1,–
15,O=C1NC(=S)/C(=C/c2cccc(C(=O)O)c2)S1,–
30,O=C1NC(=S)/C(=C/c2ccc(Br)cc2)S1,–
> 333,N#C/C(=C\c1ccc([N+](=O)[O-])cc1)C(N)=S,–
> 333,N#C/C(=C\c1ccc(O)c(O)c1)C(=O)NCc1ccccc1,–
7.1,O=C1NC(=S)/C(=C/c2cc(O)ccc2O)S1,IC50 [2]: 76 µM
12,N#C/C(=C\c1ccc(C(=O)O)cc1)C(N)=S,–
> 333,O=C1NC(=S)N(Cc2ccccc2)/C1=C\c1ccc(C(=O)O)cc1,–
34,O=C1NC(=S)/C(=C/c2ccccc2O)S1,–

Structure (SMILES),IC50 [1] [µM],other results
N#CC(C#N)=Cc1cc(O)c(O)c(O)c1 [TYRPHOSTIN 25],> 333,–
CCOP(=O)(OCC)c1ccc(/C=C2\SC(=O)NC2=S)cc1,29,–
